Measurements reported in ChEMBL document CHEMBL1157546, “3-(2-Aminocarbonylphenyl)propanoic acid analogs as potent and selective EP3 receptor antagonists. part 2: optimization of the side chains to improve in vitro and in vivo potencies” (Bioorg Med Chem, 2010).

Assays:
[1] = system: Rattus norvegicus; assay: Inhibition of PGE2-induced uterine contraction in intraduodenally dosed pregnant rat at 0.3 mg/kg; format: functional; settings: route intraduodenal
In short: (§1)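 Pregnant rats with uterine pressure recorded by transducer. Once spontaneous motility was stable, compound in 0.5% methylcellulose (5 mL/kg) or vehicle given intraduodenally. PGE2 given iv 30 min later.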

[2] = system: Rattus norvegicus; assay: Inhibition of PGE2-induced uterine contraction in intraduodenally dosed pregnant rat at 1 mg/kg; format: functional; settings: route intraduodenal; in short: as §1
[3] = molecular target: T1, Prostaglandin E2 receptor EP3 subtype (Mus musculus, UniProt P30557); assay: Displacement of [3H]PGE2 from mouse EP3 receptor expressed in CHO cell membrane; format: cell membranes
T1 sequence (P30557 whole entry): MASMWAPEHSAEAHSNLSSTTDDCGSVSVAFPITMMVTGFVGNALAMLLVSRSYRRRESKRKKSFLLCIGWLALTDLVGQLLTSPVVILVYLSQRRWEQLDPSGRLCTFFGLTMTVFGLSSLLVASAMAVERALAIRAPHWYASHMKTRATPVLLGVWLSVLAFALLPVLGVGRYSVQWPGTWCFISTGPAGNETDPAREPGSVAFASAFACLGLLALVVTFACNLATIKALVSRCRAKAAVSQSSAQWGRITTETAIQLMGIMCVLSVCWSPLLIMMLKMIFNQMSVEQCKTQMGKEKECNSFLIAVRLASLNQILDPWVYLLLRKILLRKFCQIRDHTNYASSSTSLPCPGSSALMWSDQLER

[4] = molecular target: T1, Prostaglandin E2 receptor EP3 subtype; assay: Antagonist activity at mouse EP3 receptor expressed in CHO cells assessed as inhibition of PGE2-induced increase intracellular calcium level in presence of 1% BSA by fluorimetry; format: functional, cell-based
In short: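 CHO cells expressing mouse EP3 seeded at 1 × 10⁴ cells/well and grown two days in 10% FBS/αMEM (37 °C, 5% CO2). Loaded 1 h with Fura 2/AM, indomethacin and 2.5 mM probenecid, rinsed, then held 1 h dark at room temperature in HBSS with 1% BSA and 10 mM HEPES. Compound added with 10 nM PGE2. Ca²⁺ read at 340/380 nm excitation, 500 nm emission; % inhibition relative to the PGE2 response without compound.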

[5] = system: Rattus norvegicus; assay: Inhibition of PGE2-induced uterine contraction in intraduodenally dosed pregnant rat at 0.1 mg/kg; format: functional; settings: route intraduodenal; in short: as §1
[6] = AUC in rat at […], iv; format: ADME, organism-based; set-up: dose 1.2 mg/kg, route intravenous; settings: plasma
[7] = AUC in rat at 11 mg/kg, po; format: ADME, organism-based; set-up: dose 11 mg/kg, route oral; settings: plasma
[8] = Volume of distribution at steady state in rat at […], iv; format: ADME, organism-based; set-up: dose 1.2 mg/kg, route intravenous; settings: in vivo, read-out: Vdss
[9] = Cmax in rat at 11 mg/kg, po; format: ADME, organism-based; set-up: dose 11 mg/kg, route oral; settings: in vivo
[10] = Oral bioavailability in rat at 11 mg/kg, po; format: ADME, organism-based; settings: in vivo
[11] = AUC in rat at 13 mg/kg, po; format: ADME, organism-based; set-up: dose 13 mg/kg, route oral; settings: plasma
[12] = Cmax in rat at 13 mg/kg, po; format: ADME, organism-based; set-up: dose 13 mg/kg, route oral; settings: in vivo
[13] = Oral bioavailability in rat at 13 mg/kg, po; format: ADME, organism-based; settings: in vivo

| Compound | Ki [3] [nM] | IC50 [4] [nM] | other results |
| --- | --- | --- | --- |
| Cc1cc(C)cc(C(CC(C)C)NC(=O)c2cc(COc3ccccc3C)ccc2CCC(=O)O)c1 (configuration not stated) | – | – | inhibition in vivo at 0.3 mg/kg [1]: 62%; inhibition in vivo at 1 mg/kg [2]: 83% |
| Cc1cc(C)cc(C(CC(C)C)NC(=O)c2cc(COc3ccccc3C#N)ccc2CCC(=O)O)c1 (configuration not stated) | 0.35 | 9.4 | – |
| CC(C)CC(NC(=O)c1cc(COc2ccccc2)ccc1CCC(=O)O)c1ccc(C(F)(F)F)c(F)c1 (configuration not stated) | 0.7 | 53 | – |
| COc1ccc(C(CC(C)C)NC(=O)c2cc(COc3cccc(C#N)c3)ccc2CCC(=O)O)cc1OC (configuration not stated) | 0.67 | 3.7 | – |
| COc1ccccc1C(CC(C)C)NC(=O)c1cc(COc2ccccc2)ccc1CCC(=O)O (configuration not stated) | 1.2 | 190 | – |
| CC(C)CC(NC(=O)c1cc(COc2ccccc2)ccc1CCC(=O)O)c1ccc(F)c(F)c1 (configuration not stated) | 0.4 | 47 | – |
| CC(C)CC(NC(=O)c1cc(COc2ccccc2)ccc1CCC(=O)O)c1ccc(F)cc1 (configuration not stated) | 0.93 | 20 | – |
| Cc1cc(C)cc(C(CC(C)C)NC(=O)c2cc(COc3cc(F)ccc3F)ccc2CCC(=O)O)c1 (configuration not stated) | – | – | inhibition in vivo at 0.1 mg/kg [5]: 48%; inhibition in vivo at 0.3 mg/kg [1]: 93%; inhibition in vivo at 1 mg/kg [2]: 98%; AUC [6]: 470 ng·h/mL; AUC [7]: 850 ng·h/mL; Vd [8]: 1.43 L/kg; Cmax [9]: 520 ng/mL; bioavailability [10]: 19% |
| Cc1cc(C)cc(C(CC(C)C)NC(=O)c2cc(COc3c(F)cccc3F)ccc2CCC(=O)O)c1 (configuration not stated) | 1.3 | 59 | – |
| Cc1cccc(C(CC(C)C)NC(=O)c2cc(COc3ccccc3)ccc2CCC(=O)O)c1 (configuration not stated) | 0.3 | 37 | – |
| Cc1cc(C)cc(C(CC(C)C)NC(=O)c2cc(COc3ccccc3)ccc2CCC(=O)O)c1 (configuration not stated) | – | – | inhibition in vivo at 0.3 mg/kg [1]: 28% |
| CC(C)CC(NC(=O)c1cc(COc2ccccc2)ccc1CCC(=O)O)c1ccccc1F (configuration not stated) | 1.4 | 130 | – |
| CC(C)CC(NC(=O)c1cc(COc2ccccc2)ccc1CCC(=O)O)c1ccc2c(c1)OCCO2 (configuration not stated) | 0.44 | 19 | – |
| COc1ccc(C(CC(C)C)NC(=O)c2cc(COc3ccccc3)ccc2CCC(=O)O)cc1 (configuration not stated) | 0.36 | 59 | – |
| CC(C)CC(NC(=O)c1cc(COc2ccccc2)ccc1CCC(=O)O)c1cccc(C(F)(F)F)c1 (configuration not stated) | 0.39 | 39 | – |
| COc1ccc(C(CC(C)C)NC(=O)c2cc(COc3ccccc3)ccc2CCC(=O)O)cc1OC (configuration not stated) | 0.5 | 24 | – |
| CC(C)CC(NC(=O)c1cc(COc2ccccc2)ccc1CCC(=O)O)c1cc(F)cc(C(F)(F)F)c1 (configuration not stated) | 0.45 | 15 | – |
| Cc1ccc(OCc2ccc(CCC(=O)O)c(C(=O)NC(CC(C)C)c3cc(C)cc(C)c3)c2)cc1 (configuration not stated) | 0.67 | 16 | – |
| Cc1ccc(C(CC(C)C)NC(=O)c2cc(COc3ccccc3)ccc2CCC(=O)O)cc1 (configuration not stated) | 0.63 | 51 | – |
| Cc1cc(C)cc(C(CC(C)C)NC(=O)c2cc(COc3ccc(F)c(F)c3)ccc2CCC(=O)O)c1 (configuration not stated) | 0.34 | 5.7 | – |
| Cc1cc(C)cc(C(CC(C)C)NC(=O)c2cc(COc3ccc(C#N)cc3)ccc2CCC(=O)O)c1 (configuration not stated) | 0.46 | 16 | – |
| Cc1cc(C)cc(C(CC(C)C)NC(=O)c2cc(COc3cccc(F)c3)ccc2CCC(=O)O)c1 (configuration not stated) | – | – | inhibition in vivo at 0.3 mg/kg [1]: 66%; inhibition in vivo at 1 mg/kg [2]: 84%; AUC [6]: 440 ng·h/mL; AUC [11]: 1090 ng·h/mL; Vd [8]: 1.32 L/kg; Cmax [12]: 390 ng/mL; bioavailability [13]: 23% |
| Cc1cc(C)cc(C(CC(C)C)NC(=O)c2cc(COc3cccc(C#N)c3)ccc2CCC(=O)O)c1 (configuration not stated) | – | – | inhibition in vivo at 0.3 mg/kg [1]: 55%; inhibition in vivo at 1 mg/kg [2]: 95% |
| CC(C)CC(NC(=O)c1cc(COc2ccccc2)ccc1CCC(=O)O)c1ccc(Cl)cc1 (configuration not stated) | 0.28 | 51 | – |
| CC(C)CC(NC(=O)c1cc(COc2ccccc2)ccc1CCC(=O)O)c1ccc(C(F)(F)F)cc1 (configuration not stated) | 0.76 | 32 | – |
| Cc1cc(C)cc(C(CC(C)C)NC(=O)c2cc(COc3ccc(Cl)cc3)ccc2CCC(=O)O)c1 (configuration not stated) | 0.62 | 30 | – |
| CC(C)CC(NC(=O)c1cc(COc2ccccc2)ccc1CCC(=O)O)c1cc(F)cc(F)c1 (configuration not stated) | 0.3 | 19 | – |
| Cc1ccccc1C(CC(C)C)NC(=O)c1cc(COc2ccccc2)ccc1CCC(=O)O (configuration not stated) | 0.94 | 230 | – |

Second part, led by results:

| Ki [3] [nM] | IC50 [4] [nM] | Compound | other results |
| --- | --- | --- | --- |
| 0.17 | 7.1 | CC(C)CC(NC(=O)c1cc(COc2cccc(C#N)c2)ccc1CCC(=O)O)c1ccc(F)cc1 (configuration not stated) | – |
| 0.2 | 67 | Cc1ccc(C(CC(C)C)NC(=O)c2cc(COc3ccccc3)ccc2CCC(=O)O)cc1F (configuration not stated) | – |
| 0.19 | 10 | Cc1cc(C)cc(C(CC(C)C)NC(=O)c2cc(COc3cc(F)cc(F)c3)ccc2CCC(=O)O)c1 (configuration not stated) | – |
| 0.13 | 3.2 | COc1cccc(C(CC(C)C)NC(=O)c2cc(COc3cccc(C#N)c3)ccc2CCC(=O)O)c1 (configuration not stated) | – |
| 0.26 | 25 | CC(C)CC(NC(=O)c1cc(COc2ccccc2)ccc1CCC(=O)O)c1ccc(F)c(Cl)c1 (configuration not stated) | – |
| 0.14 | 42 | COc1ccc(C(CC(C)C)NC(=O)c2cc(COc3ccccc3)ccc2CCC(=O)O)cc1F (configuration not stated) | – |
| 0.16 | 11 | COc1ccc(C(CC(C)C)NC(=O)c2cc(COc3ccccc3)ccc2CCC(=O)O)cc1C (configuration not stated) | – |
| 0.2 | 40 | CC(C)CC(NC(=O)c1cc(COc2ccccc2)ccc1CCC(=O)O)c1cccc(F)c1 (configuration not stated) | – |
| 0.25 | 5.4 | Cc1cc(C)cc(C(CC(C)C)NC(=O)c2cc(COc3ccc(F)cc3)ccc2CCC(=O)O)c1 (configuration not stated) | – |
| 0.11 | 4.2 | Cc1cccc(OCc2ccc(CCC(=O)O)c(C(=O)NC(CC(C)C)c3cc(C)cc(C)c3)c2)c1 (configuration not stated) | – |
| 0.2 | 6.6 | Cc1cccc(C(CC(C)C)NC(=O)c2cc(COc3cccc(C#N)c3)ccc2CCC(=O)O)c1 (configuration not stated) | – |
| 0.2 | 2.8 | Cc1cc(C(CC(C)C)NC(=O)c2cc(COc3cccc(C#N)c3)ccc2CCC(=O)O)ccc1F (configuration not stated) | – |
| 0.18 | 35 | CC(C)CC(NC(=O)c1cc(COc2ccccc2)ccc1CCC(=O)O)c1cccc(Cl)c1 (configuration not stated) | – |
| 0.13 | 21 | COc1cccc(C(CC(C)C)NC(=O)c2cc(COc3ccccc3)ccc2CCC(=O)O)c1 (configuration not stated) | – |
| 0.15 | 3.6 | Cc1cc(C)cc(C(CC(C)C)NC(=O)c2cc(COc3cccc(F)c3F)ccc2CCC(=O)O)c1 (configuration not stated) | – |
| 0.27 | 3.2 | COc1cccc(OCc2ccc(CCC(=O)O)c(C(=O)NC(CC(C)C)c3cc(C)cc(C)c3)c2)c1 (configuration not stated) | – |
| 0.17 | 16 | Cc1ccc(C(CC(C)C)NC(=O)c2cc(COc3ccccc3)ccc2CCC(=O)O)cc1C (configuration not stated) | – |
| 0.1 | 13 | Cc1cc(C)cc(C(CC(C)C)NC(=O)c2cc(COc3ccccc3F)ccc2CCC(=O)O)c1 (configuration not stated) | – |
